pKi: −log10 of the molar value. Each block holds one compound with its values, some of them ahead of it.
How the values were obtained:
Mus musculus [1] = assay: Biodistribution of intravenously injected [82Br]-labeled compound in stomach of BDF1 female mice bearing subcutaneous Lewis lung carcinoma after 0.50 hours; format: ADME, organism-based; conditions: in vivo, iv, 0.5 h
Mus musculus [2] = assay: Biodistribution of intravenously injected [82Br]-labeled compound in bone of BDF1 female mice bearing subcutaneous Lewis lung carcinoma after 4 hours; format: ADME, organism-based, Bone element; conditions: in vivo, iv
Outline: (§1)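 82Br-labeled nucleoside given intravenously to female BDF1 mice bearing subcutaneous Lewis lung carcinoma, at 47-130 μg carrying 20-60 kBq. Mice sacrificed at each time point. Wet-weighed tissues γ-counted. Values are percent injected dose per gram wet tissue, mean ± SD, n = 6.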

Mus musculus [3] = assay: Biodistribution of intravenously injected [82Br]-labeled compound in lung of BDF1 female mice bearing subcutaneous Lewis lung carcinoma after 1 hours; format: ADME, organism-based; conditions: in vivo, iv
Outline: (§2)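 Female BDF1 mice with subcutaneous Lewis lung carcinoma given an iv injection of [82Br]-labelled nucleoside, 47-130 μg carrying 20-60 kBq 82Br. Tissues were excised, weighed wet and γ-counted. Values are percent injected dose per gram of wet tissue, mean ± standard deviation of six animals, with organ-to-tumour ratios derived.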

Mus musculus [4] = assay: Biodistribution of intravenously injected [82Br]-labeled compound in skin of BDF1 female mice bearing subcutaneous Lewis lung carcinoma after 2 hours; format: ADME, organism-based, Zone of skin; conditions: in vivo, iv; outline: as §2
Mus musculus [5] = assay: Biodistribution of intravenously injected [82Br]-labeled compound in stomach of BDF1 female mice bearing subcutaneous Lewis lung carcinoma after 4 hours; format: ADME, organism-based; conditions: in vivo, iv
Mus musculus [6] = assay: Biodistribution of intravenously injected [82Br]-labeled compound in tumor of BDF1 female mice bearing subcutaneous Lewis lung carcinoma after 4 hr; format: ADME, organism-based; conditions: in vivo, iv
Mus musculus [7] = assay: Biodistribution of intravenously injected [82Br]-labeled compound in liver of BDF1 female mice bearing subcutaneous Lewis lung carcinoma after 4 hours; format: ADME, organism-based; conditions: in vivo, iv; outline: as §2
Mus musculus [8] = species: Mus musculus; assay: Inhibition constant for influx competition with [6-3H]thymidine in mouse erythrocytes; format: functional
Outline: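 Freshly harvested mouse erythrocytes were exposed to various concentrations of test nucleoside and [6-3H]thymidine, and zero-trans thymidine influx was measured. Extracellular [6-3H]thymidine was measured over time by liquid scintillation counting of aliquots. The Ki for competition at the nucleoside transporter was derived by previously described methods.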

Mus musculus [9] = assay: Biodistribution of intravenously injected [82Br]-labeled compound in skin of BDF1 female mice bearing subcutaneous Lewis lung carcinoma after 4 hours; format: ADME, organism-based, Zone of skin; conditions: in vivo, iv; outline: as §2
Mus musculus [10] = assay: Biodistribution of intravenously injected [82Br]-labeled compound in skin of BDF1 female mice bearing subcutaneous Lewis lung carcinoma after 24 hours; format: ADME, organism-based, Zone of skin; conditions: in vivo, iv; outline: as §2
Mus musculus [11] = assay: Biodistribution of intravenously injected [82Br]-labeled compound in skin of BDF1 female mice bearing subcutaneous Lewis lung carcinoma after 0.50 hours; format: ADME, organism-based, Zone of skin; conditions: in vivo, iv, 0.5 h; outline: as §2
Mus musculus [12] = assay: Biodistribution of intravenously injected [82Br]-labeled compound in stomach of BDF1 female mice bearing subcutaneous Lewis lung carcinoma after 0.25 hours; format: ADME, organism-based; conditions: in vivo, iv
Mus musculus [13] = assay: Biodistribution of intravenously injected [82Br]-labeled compound in gut of BDF1 female mice bearing subcutaneous Lewis lung carcinoma after 4 hours; format: ADME, organism-based; conditions: in vivo, iv; outline: as §2
Mus musculus [14] = assay: Biodistribution of intravenously injected [82Br]-labeled compound in gut of BDF1 female mice bearing subcutaneous Lewis lung carcinoma after 0.25 hours; format: ADME, organism-based; conditions: in vivo, iv; outline: as §1
Mus musculus [15] = assay: Biodistribution of intravenously injected [82Br]-labeled compound in heart of BDF1 female mice bearing subcutaneous Lewis lung carcinoma after 24 hours; format: ADME, organism-based; conditions: in vivo, iv; outline: as §2
Mus musculus [16] = species: Mus musculus; assay: Urinary [131I]- compound observed in BDF1 female mice bearing lewis lung tumor after 0-0.5 h of injected [131I]-compound; format: functional, tissue-based; conditions: Urine
Mus musculus [17] = assay: Biodistribution of intravenously injected [131I]-labeled compound in muscle of BDF1 female mice bearing subcutaneous Lewis lung carcinoma after 4 hours; format: ADME, organism-based, Muscle tissue; conditions: in vivo, iv
Outline: (§3)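 Female BDF1 mice with subcutaneous Lewis lung carcinoma given i.v. 0.5-1.8 μg of 131I-labeled nucleoside (55-110 kBq). Killed at set times. Tissues weighed wet and γ-counted. Radioactivity expressed as percent injected dose per gram wet tissue, mean ± SD of six animals.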

Mus musculus [18] = species: Mus musculus; assay: Urinary [131I]5-iodouracil observed in BDF1 female mice bearing lewis lung tumor after 0-0.5 hr of injected [131I]-compound; format: functional, tissue-based; conditions: Urine
Mus musculus [19] = assay: Biodistribution of intravenously injected [131I]-labeled compound in heart of BDF1 female mice bearing subcutaneous Lewis lung carcinoma after 0.50 hours; format: ADME, organism-based; conditions: in vivo, iv, 0.5 h
Outline: (§4)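 Female BDF1 mice bearing subcutaneous Lewis lung carcinoma received a single intravenous dose of 0.5-1.8 μg of the 131I-labeled nucleoside (55-110 kBq). They were sacrificed at set times, and tissues were weighed wet and γ-counted. Activity is expressed as percent of injected dose per gram of wet tissue, given as mean ± standard deviation for six animals.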

Mus musculus [20] = assay: Biodistribution of intravenously injected [131I]-labeled compound in blood of BDF1 female mice bearing subcutaneous Lewis lung carcinoma after 24 hours; format: ADME, organism-based; conditions: in vivo, iv; outline: as §4
Mus musculus [21] = assay: Biodistribution of intravenously injected [131I]-labeled compound in heart of BDF1 female mice bearing subcutaneous Lewis lung carcinoma after 2 hours; format: ADME, organism-based; conditions: in vivo, iv; outline: as §4
Mus musculus [22] = assay: Biodistribution of intravenously injected [131I]-labeled compound in tumor of BDF1 female mice bearing subcutaneous Lewis lung carcinoma after 8 hours; format: ADME, organism-based; conditions: in vivo, iv; outline: as §3
Mus musculus [23] = assay: Biodistribution of intravenously injected [82Br]-labeled compound in blood of BDF1 female mice bearing subcutaneous Lewis lung carcinoma after 4 hours; format: ADME, organism-based; conditions: in vivo, iv, in the assay text read “[131I]-labeled” for “[82Br]-labeled”
Mus musculus [24] = assay: Biodistribution of intravenously injected [131I]-labeled compound in bone of BDF1 female mice bearing subcutaneous Lewis lung carcinoma after 2 hours; format: ADME, organism-based, Bone element; conditions: in vivo, iv; outline: as §4
Mus musculus [25] = assay: Biodistribution of intravenously injected [131I]-labeled compound in heart of BDF1 female mice bearing subcutaneous Lewis lung carcinoma after 0.25 hours; format: ADME, organism-based; conditions: in vivo, iv; outline: as §4
Mus musculus [26] = species: Mus musculus; assay: Other urinary compounds observed in BDF1 female mice bearing lewis lung tumor after 24 hr of injected [131I]-compound; format: functional, tissue-based; conditions: Urine
Mus musculus [27] = assay: Biodistribution of intravenously injected [131I]-labeled compound in stomach of BDF1 female mice bearing subcutaneous Lewis lung carcinoma after 0.25 hours; format: ADME, organism-based; conditions: in vivo, iv; outline: as §3
Mus musculus [28] = assay: Biodistribution of intravenously injected [131I]-labeled compound in liver of BDF1 female mice bearing subcutaneous Lewis lung carcinoma after 1 hours; format: ADME, organism-based; conditions: in vivo, iv; outline: as §4
Mus musculus [29] = assay: Biodistribution of intravenously injected [131I]-labeled compound in heart of BDF1 female mice bearing subcutaneous Lewis lung carcinoma after 4 hours; format: ADME, organism-based; conditions: in vivo, iv; outline: as §4
Mus musculus [30] = assay: Biodistribution of intravenously injected [131I]-labeled compound in heart of BDF1 female mice bearing subcutaneous Lewis lung carcinoma after 8 hours; format: ADME, organism-based; conditions: in vivo, iv; outline: as §4
Mus musculus [31] = assay: Biodistribution of intravenously injected [131I]-labeled compound in lung of BDF1 female mice bearing subcutaneous Lewis lung carcinoma after 0.25 hours; format: ADME, organism-based; conditions: in vivo, iv; outline: as §4
Mus musculus [32] = assay: Biodistribution of intravenously injected [131I]-labeled compound in gut of BDF1 female mice bearing subcutaneous Lewis lung carcinoma after 24 hours; format: ADME, organism-based; conditions: in vivo, iv; outline: as §4
Mus musculus [33] = species: Mus musculus; assay: Urinary iodide observed in BDF1 female mice bearing lewis lung tumor after 0-0.5 hr of injected [131I]-compound; format: functional, tissue-based; conditions: Urine
Mus musculus [34] = assay: Biodistribution of intravenously injected [131I]-labeled compound in gut of BDF1 female mice bearing subcutaneous Lewis lung carcinoma after 0.25 hours; format: ADME, organism-based; conditions: in vivo, iv; outline: as §4
Mus musculus [35] = assay: Biodistribution of intravenously injected [131I]-labeled compound in kidney of BDF1 female mice bearing subcutaneous Lewis lung carcinoma after 0.25 hours; format: ADME, organism-based; conditions: in vivo, iv; outline: as §4
Mus musculus [36] = assay: Biodistribution of intravenously injected [131I]-labeled compound in spleen of BDF1 female mice bearing subcutaneous Lewis lung carcinoma after 0.50 hours; format: ADME, organism-based; conditions: in vivo, iv, 0.5 h; outline: as §3

Injected dose/g (Mus musculus [1]): 0.79%
Injected dose/g (Mus musculus [2]): 0.17%
Injected dose/g (Mus musculus [3]): 0.52%
Injected dose/g (Mus musculus [4]): 0.39%
Injected dose/g (Mus musculus [5]): 0.4%
Injected dose/g (Mus musculus [6]): 0.37%
Injected dose/g (Mus musculus [7]): 0.23%
pKi (Mus musculus [8]): 3.41
Injected dose/g (Mus musculus [9]): 0.31%
Injected dose/g (Mus musculus [10]): 0.22%
Injected dose/g (Mus musculus [11]): 0.72%
Injected dose/g (Mus musculus [12]): 1.29%
Injected dose/g (Mus musculus [13]): 0.28%
Injected dose/g (Mus musculus [14]): 1.19%
Injected dose/g (Mus musculus [15]): 0.48%
SMILES: O=c1[nH]c(=O)n([C@H]2O[C@@H](CO)[C@H](O)[C@H]2F)cc1Br

Injected dose/g (Mus musculus [17]): 1.3%
Injected dose/g (Mus musculus [19]): 6.4%
Injected dose/g (Mus musculus [20]): 0.16%
Injected dose/g (Mus musculus [21]): 5.7%
Injected dose/g (Mus musculus [22]): 1.9%
Injected dose/g (Mus musculus [23]): 8.5%
Injected dose/g (Mus musculus [24]): 1.2%
Injected dose/g (Mus musculus [25]): 7%
Injected dose/g (Mus musculus [27]): 3.7%
Injected dose/g (Mus musculus [28]): 3.6%
pKi (Mus musculus [8]): 3.39
Injected dose/g (Mus musculus [29]): 3.5%
Injected dose/g (Mus musculus [30]): 1.6%
Injected dose/g (Mus musculus [31]): 7.9%
Injected dose/g (Mus musculus [32]): 0.07%
Injected dose/g (Mus musculus [34]): 3.1%
Injected dose/g (Mus musculus [35]): 21.1%
Injected dose/g (Mus musculus [36]): 2.9%
SMILES: O=c1[nH]c(=O)n([C@@H]2O[C@H](CO)[C@@H](O)[C@H]2F)cc1I
Radioactive constituents (Mus musculus [16]): 90.8%
Radioactive constituents (Mus musculus [18]): 1.8%
Radioactive constituents (Mus musculus [26]): 0%
Radioactive constituents (Mus musculus [33]): 4.7%
